Source: PubChem BioAssay
Results filed as inconclusive are left out. Activity calls are given as the source filed them.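 The calls were made as follows, unless noted: active = viability increase at or above a cutoff of the median across tested compounds plus 3 SD (cut at about 8.5% in these data, passing the limit was not always enough); inconclusive = some gains above the cutoff, reason not given; inactive = the rest.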

Tests used:
[1] = S. cerevisiae growth inhibition in permissive medium (OD615), pilot counter-assay for S. cerevisiae lifespan shortening project, permissive growth control (AID 705;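 active = growth inhibition above 25% in both replicates, a cutoff set 3 SD above the mean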); settings: OD615, 24 h, at 10 µM, active compounds read high
How it was run: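 Test system: Saccharomyces cerevisiae strain carrying genetically modified DeaD replicative-lifespan system; buffer or medium: SC raffinose/galactose permissive medium; dosing: one dose 10 µM, DMSO 0.25% final; times: 24 h exposure, 30 °C; measured by: OD at 615 nm; read-out basis: growth inhibition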

[2] = S. cerevisiae growth inhibition in restrictive medium, OD615, pilot screen, restrictive growth control, yeast lifespan reduction project (AID 706;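 active = growth inhibition above a set limit, 3 SD over mean compound inhibition, in both replicates, cut at about 43% in these data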;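 also: modified DeaD lifespan yeast strain shifted to restrictive glucose medium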); settings: OD615, 48 h, at 10 µM, active compounds read high
How it was run: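 material = engineered S. cerevisiae DeaD strain | buffer or medium = glucose-based CSMM-D restrictive medium | dosing = one concentration, 10 µM final, 0.25% DMSO | schedule = 4 h pre-growth plus 48 h compound exposure, 30 °C | detection = OD615 absorbance reading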

[3] = doxorubicin toxicity protection in MRP-1 cells – H69AR cells, CellTiter-Glo, duplicate, MRP-1 activator project, pilot screen (AID 807); settings: H69AR viability with doxorubicin, CellTiter-Glo luminescence; at 10 µM; active compounds read high;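 also: compound pretreatment 18-22 h then 72 h combined with doxorubicin; 0% = doxorubicin alone and 100% = vehicle without doxorubicin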
[4] = viability of HCT116 without oncogenic beta-catenin – human colon tumor cells, pilot screen (AID 823;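 active = cell viability at or below a set limit in both duplicate runs, the limit being the all-compound median minus 4 SD, cut at about 23% in these data, passing the limit was not always enough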;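 also: 0% = wells killed by 20 µM Hyamine and 100% = untreated DMSO cell wells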); settings: HCT116 beta-catenin knockout viability, CellTiter-Glo, 60 h; at 10 µM; active compounds read low
[5] = viability of PTEN-null HCT116 cells – cell-based, HCT116 clonal line, CellTiter-Glo, pilot screen (AID 824;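 active = viability at or below 27.92% in each of two runs, the all-compound median minus 4 SD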;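 also: 0% = 20 µM Hyamine control and 100% = vehicle cell control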); settings: HCT116 PTEN-deleted viability, 60 h, at 10 µM, active compounds read low
[6] = RAM pathway blockade in budding yeast – dse1pr::URA3 reporter, 5-FOA selection, pilot screen (AID 869;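 active = inhibition over a set limit, the all-compound mean plus 3 SD, in both replicate runs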;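 also: 0% = DMSO wells with no growth and 100% = 10 µM 1-NA-PP1 with full growth; RAM network block rescues cells from 5-FOA so hits raise OD615 growth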); settings: S. cerevisiae dse1pr::URA3 5-FOA growth, OD615, 2 d; at 10 µM; active compounds read high; strain carries analog-sensitive mutant Cbk1 kinase
[7] = RAM signaling pathway blockade in yeast – S. cerevisiae, Pdr1DBD-CYC8 efflux-inhibited sensitized strain, primary screen (AID 1298;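 active = RAM network inhibition above 8.4% in each of two replicates, 3 SD over the compound average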;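 also: 0% = DMSO untreated cells without growth and 100% = 10 µM 1-NA-PP1 full growth; higher means more yeast growth rescued from 5-FOA killing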); settings: S. cerevisiae cbk1-as DSE1-URA3 strain, 5-FOA growth OD615, 2 d; at 50 µM; active compounds read high

CCCn1nc2ccccc2c1P(=N)(N1CCOCC1)N1CCOCC1
inactive: growth inhibition [1] -7.87% | growth inhibition [2] -23.5% | viability increase [3] -2% | viability [4] 96% | viability [5] 96.8% | inhibition [6] 2.04% | RAM network inhibition [7] 1.45%

Cn1c(=O)[nH]c(=O)c2c1nc(N1CCCCC1)n2CCSc1nc2ccccc2o1
inactive: growth inhibition [1] -4.52% | growth inhibition [2] -1.63% | viability increase [3] -3.7% | viability [4] 90.7% | viability [5] 92.4% | inhibition [6] 1.11% | RAM network inhibition [7] 1.87%

CCOC(=O)Nc1ccc2ncn(C)c(=O)c2c1
inactive: growth inhibition [1] -16.6% | growth inhibition [2] -8.55% | viability increase [3] -5.77% | viability [4] 101% | viability [5] 94.8% | inhibition [6] -0.055% | RAM network inhibition [7] 1.08%

O=C1O/C(=C\C(=O)N2CCOCC2)c2ccccc21
inactive: growth inhibition [1] -2.53% | growth inhibition [2] 2.46% | viability increase [3] -1.56% | viability [4] 94.5% | viability [5] 99.2% | inhibition [6] 2.46% | RAM network inhibition [7] 4.69%

NC(=O)C1(N2CCCCC2)CCN(C(=O)c2ccccc2)CC1
inactive: growth inhibition [1] -4.24% | growth inhibition [2] -19.4% | viability increase [3] -1.09% | viability [4] 103% | viability [5] 90.4% | inhibition [6] 0.21% | RAM network inhibition [7] 5.36%

O=C(NCC1COc2ccccc2O1)C1C2C=CC3(CN(Cc4ccccc4Cl)C(=O)C13)O2 (configuration not stated)
inactive: growth inhibition [1] -6.06% | growth inhibition [2] -7.88% | viability increase [3] -1% | viability [4] 84.2% | viability [5] 84% | inhibition [6] 1.02% | RAM network inhibition [7] 0%

[O-]/[N+](=C\c1ccc(OC(F)F)cc1)c1ccccc1
inactive: growth inhibition [1] -1.07% | growth inhibition [2] 2.88% | viability increase [3] -5.13% | viability [4] 88.1% | viability [5] 93.7% | inhibition [6] 1.19% | RAM network inhibition [7] 1.08%

CC(C)CCNC(=O)Cn1c(=O)oc2cc(S(=O)(=O)N3CCc4ccccc43)ccc21
inactive: growth inhibition [1] -6.32% | growth inhibition [2] -5.12% | viability increase [3] -5.87% | viability [4] 71.8% | viability [5] 62.5% | inhibition [6] 1.15% | RAM network inhibition [7] 1.07%

O=C(CN1C(=O)CCC1=O)Nc1nc2c(F)cc(F)cc2s1
inactive: growth inhibition [1] -23% | growth inhibition [2] -18.8% | viability increase [3] -0.91% | viability [4] 99.4% | viability [5] 92.5% | inhibition [6] 1.6% | RAM network inhibition [7] 1.49%

Cn1c(=O)c2cc(S(=O)(=O)NC(Cc3ccccc3)C(=O)NCc3ccco3)ccc2n(C)c1=O (configuration not stated)
inactive: growth inhibition [1] -16.4% | growth inhibition [2] -11.4% | viability increase [3] -4.79% | viability [4] 101% | viability [5] 92% | inhibition [6] 2.81% | RAM network inhibition [7] 4.39%

O=C(NCc1ccccn1)C1CCC(=O)N1C1CCCC1 (configuration not stated)
inactive: growth inhibition [1] -0.9% | growth inhibition [2] 3.94% | viability increase [3] -0.45% | viability [4] 98.2% | viability [5] 98% | inhibition [6] 1.67% | RAM network inhibition [7] 4.67%

CCOC(=O)C1=C(N)OC2=C(C(=O)CCC2)C1c1cccs1 (configuration not stated)
inactive: growth inhibition [1] -0.655% | growth inhibition [2] 5.78% | viability increase [3] 0.3% | viability [4] 108% | viability [5] 104% | inhibition [6] 0.345% | RAM network inhibition [7] 2.67%

CCC(C)Sc1nc2c(c(=O)n1C)SC(C)C2 (configuration not stated)
inactive: growth inhibition [1] -11.3% | growth inhibition [2] 7.98% | viability increase [3] -0.66% | viability [4] 91.6% | viability [5] 91.8% | inhibition [6] 2.51% | RAM network inhibition [7] 4.01%

COc1ccc(OC)c2sc(NC(=O)c3ccc(S(=O)(=O)N(C)C)cc3)nc12
inactive: growth inhibition [1] -19.3% | growth inhibition [2] -17.2% | viability increase [3] -5.45% | viability [4] 72.9% | viability [5] 68.9% | inhibition [6] 3.56% | RAM network inhibition [7] 6.48%

O=C(CN1CCOc2ccccc21)N1CCN(c2cccc(Cl)c2)CC1
inactive: growth inhibition [1] 6% | growth inhibition [2] 18.6% | viability increase [3] -4.17% | viability [4] 84.1% | viability [5] 84.4% | inhibition [6] 2.77% | RAM network inhibition [7] 4.14%

CCOC(=O)C1CCN(S(=O)(=O)c2ccc3c4c(cccc24)C(=O)N3)CC1
inactive: growth inhibition [1] -4.42% | growth inhibition [2] -7.67% | viability increase [3] -3.39% | viability [4] 96.5% | viability [5] 85.7% | inhibition [6] 1.76% | RAM network inhibition [7] 2.83%

CN1CCN(C(=O)c2ccccc2NC(=O)c2cccs2)CC1
inactive: growth inhibition [1] -11% | growth inhibition [2] -8.35% | viability increase [3] -2.33% | viability [4] 98.5% | viability [5] 91.7% | inhibition [6] 0.45% | RAM network inhibition [7] 2.03%

COc1ccc(NC(=O)C(c2ccc(C)cc2)N(C)C(=O)c2cnccn2)cc1 (configuration not stated)
inactive: growth inhibition [1] 1.81% | growth inhibition [2] 1.4% | viability increase [3] -1.03% | viability [4] 89.6% | viability [5] 95.6% | inhibition [6] -0.145% | RAM network inhibition [7] 0.06%

Cc1cc(C)c2c(=O)n(CC(=O)N3CCC(N4CCCCC4)CC3)sc2n1
active: viability [4] 2.7% | viability [5] 16.2%
inactive: growth inhibition [1] 4.7% | growth inhibition [2] 9.28% | viability increase [3] -7.14% | inhibition [6] 2.08% | RAM network inhibition [7] 0.2%

O=C(NC(C(=O)c1ccccc1)N1CCOCC1)c1ccccc1 (configuration not stated)
inactive: growth inhibition [1] -2.93% | growth inhibition [2] 13.8% | viability increase [3] -2.37% | viability [4] 99.3% | viability [5] 101% | inhibition [6] 1.61% | RAM network inhibition [7] 1.98%

O=[n+]1c2c(n([O-])c3c1CCCC3)CCCCC2
inactive: growth inhibition [1] -3.03% | growth inhibition [2] -9.11% | viability increase [3] 0.93% | viability [4] 102% | viability [5] 99.5% | inhibition [6] 0.345% | RAM network inhibition [7] -0.51%

C=C(C)Cn1c(C(C)NC(=O)CCC)nc2ccccc21 (configuration not stated)
inactive: growth inhibition [1] -26.1% | growth inhibition [2] -7.25% | viability increase [3] -3.54% | viability [4] 83.9% | viability [5] 86.7% | inhibition [6] 1.8% | RAM network inhibition [7] 0.47%

CCOc1ccc(S(=O)(=O)n2ccnc2)c2ccccc12
inactive: growth inhibition [1] -2.9% | growth inhibition [2] 0.2% | viability increase [3] -1.1% | viability [4] 101% | viability [5] 106% | inhibition [6] 0.31% | RAM network inhibition [7] 2.78%

CCC(C)Sc1nc2c(cnn2-c2ccc(C)cc2)c(=O)[nH]1 (configuration not stated)
inactive: growth inhibition [1] -13% | growth inhibition [2] -3.34% | viability increase [3] -3.06% | viability [4] 93.9% | viability [5] 88.9% | inhibition [6] 4.24% | RAM network inhibition [7] 0.41%

COc1cc(Cl)c(S(=O)(=O)NCc2cccnc2)cc1Cl
inactive: growth inhibition [1] -9.13% | growth inhibition [2] -9.08% | viability increase [3] 0.38% | viability [4] 99.5% | viability [5] 97.3% | inhibition [6] 0.745% | RAM network inhibition [7] 4.73%

O=C(Nc1nc2ccccc2s1)c1ccc(Cl)s1
inactive: growth inhibition [1] -14.7% | growth inhibition [2] -29.6% | viability increase [3] -3.11% | viability [4] 88.3% | viability [5] 77% | inhibition [6] 2.79% | RAM network inhibition [7] 1.32%

CC1(C)CC(=O)C2=C(C1)OC(N)=C(C#N)C2c1ccc(OC(=O)N2CCOCC2)cc1 (configuration not stated)
inactive: growth inhibition [1] -8.71% | growth inhibition [2] -10.3% | viability increase [3] -1.1% | viability [4] 100% | viability [5] 105% | inhibition [6] 1.12% | RAM network inhibition [7] 0.1%

C=CCOc1ccc(C2c3c(oc4ccccc4c3=O)C(=O)N2c2ccccn2)cc1OCC (configuration not stated)
inactive: growth inhibition [1] -13.9% | growth inhibition [2] -10.5% | viability increase [3] -5.39% | viability [4] 77.9% | viability [5] 74.6% | inhibition [6] 2.57% | RAM network inhibition [7] 6.03%

Cc1cc2ncn(C3CC(=O)N(Cc4ccc(N5CCCC5=O)cc4)C3=O)c2cc1C (configuration not stated)
inactive: growth inhibition [1] -7.9% | growth inhibition [2] 13.8% | viability increase [3] -0.37% | viability [4] 97.9% | viability [5] 98.5% | inhibition [6] 0.14% | RAM network inhibition [7] 1.48%

Cn1c(=NC(=O)C2CC2)sc2cc(F)cc(F)c21
inactive: growth inhibition [1] -0.79% | growth inhibition [2] 8.89% | viability increase [3] -4.58% | viability [4] 91.3% | viability [5] 92.6% | inhibition [6] 1.81% | RAM network inhibition [7] 7.52%

CCCCn1c(=NC(=O)c2cccnc2)c(C(=O)OCC)cc2c(=O)n3ccccc3nc21
inactive: growth inhibition [1] -19.8% | growth inhibition [2] -15% | viability increase [3] -4.72% | viability [4] 84.2% | viability [5] 88.1% | inhibition [6] 0.685% | RAM network inhibition [7] 7.68%
